Test results as given in ChEMBL document CHEMBL5058577, “EUbOPEN Chemogenomics Library 2 (Multiplex)” (2022).

Tested on: HEK-293T
Test: Multiplex assay against HEK293T
Type: toxicity, cell-based
Settings: human
How it was run: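 Per cents of healthy-nucleus cells form the tubulin, mitochondrial-mass and membrane-permeability phenotype values. Live cells were stained at seeding with Hoechst33342, BioTracker Green Microtubule Cytoskeleton Dye, MitoTracker Red and Annexin V Alexa Fluor 680. After compound addition they were imaged on a CQ1 microscope at 37°C and 5% CO2, and CellPathfinder machine-learning gating split them into Hoechst high-intensity objects or normal cells, normal cells into healthy, pyknosed or fragmented nuclei, and pyknosed cells into mitotic or apoptotic.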

[1] = 12 h, 1 µM, compound concentration 1 uM, replicate 1
[2] = 12 h, 1 µM, compound concentration 1 uM, replicate 2
[3] = 12 h, 10 µM, compound concentration 10 uM, replicate 1
[4] = 12 h, 10 µM, compound concentration 10 uM, replicate 2
[5] = 24 h, 1 µM, compound concentration 1 uM, replicate 1
[6] = 24 h, 1 µM, compound concentration 1 uM, replicate 2
[7] = 24 h, 10 µM, compound concentration 10 uM, replicate 1
[8] = 24 h, 10 µM, compound concentration 10 uM, replicate 2
[9] = 48 h, 1 µM, compound concentration 1 uM, replicate 1
[10] = 48 h, 1 µM, compound concentration 1 uM, replicate 2
[11] = 48 h, 10 µM, compound concentration 10 uM, replicate 1
[12] = 48 h, 10 µM, compound concentration 10 uM, replicate 2

Cc1nc2ccc(Oc3ccc(F)cc3)cc2c(=O)n1C[C@H]1CCCN(C(C)C)C1.Cl
Population Apoptotic (%) [1]: 40%
Population Fragmented Nuclei (%) [1]: 7%
Population Healthy Nuclei (%) [1]: 80%
Population Hoechst High Intensity Objects (%) [1]: 6%
Population Membrane Permeable-Phenotype (%) [1]: 0%
Population Mitochondria Different-Phenotype (%) [1]: 50%
Population Mitotic Cells (%) [1]: 60%
Population Normal (%) [1]: 93%
Population Pyknosed Nuclei (%) [1]: 11%
Population Tubulin-Different-Phenotype (%) [1]: 42%
Total Cell Count [1]: 381
Population Apoptotic (%) [2]: 61%
Population Fragmented Nuclei (%) [2]: 5%
Population Healthy Nuclei (%) [2]: 70%
Population Hoechst High Intensity Objects (%) [2]: 27%
Population Mitochondria Different-Phenotype (%) [2]: 69%
Population Mitotic Cells (%) [2]: 38%
Population Normal (%) [2]: 72%
Population Pyknosed Nuclei (%) [2]: 24%
Population Tubulin-Different-Phenotype (%) [2]: 34%
Total Cell Count [2]: 204
Population Apoptotic (%) [3]: 54%
Population Fragmented Nuclei (%) [3]: 7%
Population Healthy Nuclei (%) [3]: 78%
Population Hoechst High Intensity Objects (%) [3]: 17%
Population Membrane Permeable-Phenotype (%) [3]: 0%
Population Mitochondria Different-Phenotype (%) [3]: 81%
Population Mitotic Cells (%) [3]: 45%
Population Normal (%) [3]: 82%
Population Pyknosed Nuclei (%) [3]: 13%
Population Tubulin-Different-Phenotype (%) [3]: 76%
Total Cell Count [3]: 405
Population Apoptotic (%) [4]: 61%
Population Fragmented Nuclei (%) [4]: 8%
Population Healthy Nuclei (%) [4]: 74%
Population Hoechst High Intensity Objects (%) [4]: 20%
Population Mitochondria Different-Phenotype (%) [4]: 94%
Population Mitotic Cells (%) [4]: 38%
Population Normal (%) [4]: 79%
Population Pyknosed Nuclei (%) [4]: 17%
Population Tubulin-Different-Phenotype (%) [4]: 73%
Total Cell Count [4]: 310
Population Apoptotic (%) [5]: 31%
Population Fragmented Nuclei (%) [5]: 11%
Population Healthy Nuclei (%) [5]: 80%
Population Hoechst High Intensity Objects (%) [5]: 4%
Population Membrane Permeable-Phenotype (%) [5]: 0%
Population Mitochondria Different-Phenotype (%) [5]: 36%
Population Mitotic Cells (%) [5]: 68%
Population Normal (%) [5]: 95%
Population Pyknosed Nuclei (%) [5]: 8%
Population Tubulin-Different-Phenotype (%) [5]: 27%
Total Cell Count [5]: 553
Population Apoptotic (%) [6]: 37%
Population Healthy Nuclei (%) [6]: 72%
Population Hoechst High Intensity Objects (%) [6]: 22%
Population Mitochondria Different-Phenotype (%) [6]: 52%
Population Mitotic Cells (%) [6]: 62%
Population Normal (%) [6]: 77%
Population Pyknosed Nuclei (%) [6]: 16%
Population Tubulin-Different-Phenotype (%) [6]: 20%
Total Cell Count [6]: 281
Population Apoptotic (%) [7]: 49%
Population Fragmented Nuclei (%) [7]: 10%
Population Healthy Nuclei (%) [7]: 73%
Population Hoechst High Intensity Objects (%) [7]: 12%
Population Membrane Permeable-Phenotype (%) [7]: 3%
Population Mitochondria Different-Phenotype (%) [7]: 67%
Population Mitotic Cells (%) [7]: 50%
Population Normal (%) [7]: 87%
Population Pyknosed Nuclei (%) [7]: 15%
Population Tubulin-Different-Phenotype (%) [7]: 70%
Total Cell Count [7]: 525
Population Apoptotic (%) [8]: 68%
Population Fragmented Nuclei (%) [8]: 11%
Population Healthy Nuclei (%) [8]: 75%
Population Hoechst High Intensity Objects (%) [8]: 23%
Population Membrane Permeable-Phenotype (%) [8]: 0%
Population Mitochondria Different-Phenotype (%) [8]: 88%
Population Mitotic Cells (%) [8]: 31%
Population Normal (%) [8]: 76%
Population Pyknosed Nuclei (%) [8]: 12%
Population Tubulin-Different-Phenotype (%) [8]: 68%
Total Cell Count [8]: 334
Population Apoptotic (%) [9]: 27%
Population Fragmented Nuclei (%) [9]: 19%
Population Healthy Nuclei (%) [9]: 75%
Population Hoechst High Intensity Objects (%) [9]: 1%
Population Membrane Permeable-Phenotype (%) [9]: 1%
Population Mitochondria Different-Phenotype (%) [9]: 22%
Population Mitotic Cells (%) [9]: 72%
Population Normal (%) [9]: 98%
Population Pyknosed Nuclei (%) [9]: 5%
Population Tubulin-Different-Phenotype (%) [9]: 14%
Total Cell Count [9]: 901
Population Apoptotic (%) [10]: 60%
Population Fragmented Nuclei (%) [10]: 13%
Population Healthy Nuclei (%) [10]: 80%
Population Hoechst High Intensity Objects (%) [10]: 7%
Population Membrane Permeable-Phenotype (%) [10]: 0%
Population Mitochondria Different-Phenotype (%) [10]: 36%
Population Mitotic Cells (%) [10]: 39%
Population Normal (%) [10]: 92%
Population Pyknosed Nuclei (%) [10]: 6%
Total Cell Count [10]: 380
Population Apoptotic (%) [11]: 47%
Population Fragmented Nuclei (%) [11]: 15%
Population Healthy Nuclei (%) [11]: 74%
Population Hoechst High Intensity Objects (%) [11]: 11%
Population Membrane Permeable-Phenotype (%) [11]: 2%
Population Mitochondria Different-Phenotype (%) [11]: 60%
Population Mitotic Cells (%) [11]: 52%
Population Normal (%) [11]: 88%
Population Pyknosed Nuclei (%) [11]: 9%
Population Tubulin-Different-Phenotype (%) [11]: 62%
Total Cell Count [11]: 754
Population Apoptotic (%) [12]: 67%
Population Fragmented Nuclei (%) [12]: 17%
Population Healthy Nuclei (%) [12]: 72%
Population Hoechst High Intensity Objects (%) [12]: 22%
Population Membrane Permeable-Phenotype (%) [12]: 0%
Population Mitochondria Different-Phenotype (%) [12]: 69%
Population Mitotic Cells (%) [12]: 32%
Population Normal (%) [12]: 78%
Population Tubulin-Different-Phenotype (%) [12]: 58%
Total Cell Count [12]: 459

COc1ccccc1N1CCN(CCCCNC(=O)c2ccc3ccccc3c2)CC1.Cl
Population Apoptotic (%) [1]: 45%
Population Healthy Nuclei (%) [1]: 81%
Population Hoechst High Intensity Objects (%) [1]: 6%
Population Mitochondria Different-Phenotype (%) [1]: 53%
Population Mitotic Cells (%) [1]: 54%
Population Normal (%) [1]: 93%
Population Tubulin-Different-Phenotype (%) [1]: 41%
Total Cell Count [1]: 430
Population Apoptotic (%) [2]: 36%
Population Healthy Nuclei (%) [2]: 79%
Population Hoechst High Intensity Objects (%) [2]: 5%
Population Mitochondria Different-Phenotype (%) [2]: 76%
Population Mitotic Cells (%) [2]: 63%
Population Normal (%) [2]: 94%
Population Tubulin-Different-Phenotype (%) [2]: 35%
Total Cell Count [2]: 354
Population Apoptotic (%) [3]: 71%
Population Healthy Nuclei (%) [3]: 69%
Population Hoechst High Intensity Objects (%) [3]: 16%
Population Mitochondria Different-Phenotype (%) [3]: 90%
Population Mitotic Cells (%) [3]: 28%
Population Normal (%) [3]: 83%
Population Tubulin-Different-Phenotype (%) [3]: 75%
Total Cell Count [3]: 321
Population Apoptotic (%) [4]: 70%
Population Healthy Nuclei (%) [4]: 75%
Population Hoechst High Intensity Objects (%) [4]: 15%
Population Mitochondria Different-Phenotype (%) [4]: 93%
Population Mitotic Cells (%) [4]: 29%
Population Normal (%) [4]: 84%
Population Tubulin-Different-Phenotype (%) [4]: 72%
Total Cell Count [4]: 256
Population Apoptotic (%) [5]: 27%
Population Healthy Nuclei (%) [5]: 78%
Population Hoechst High Intensity Objects (%) [5]: 6%
Population Mitochondria Different-Phenotype (%) [5]: 38%
Population Mitotic Cells (%) [5]: 72%
Population Normal (%) [5]: 93%
Population Tubulin-Different-Phenotype (%) [5]: 32%
Total Cell Count [5]: 561
Population Apoptotic (%) [6]: 36%
Population Healthy Nuclei (%) [6]: 82%
Population Mitochondria Different-Phenotype (%) [6]: 62%
Population Mitotic Cells (%) [6]: 63%
Population Tubulin-Different-Phenotype (%) [6]: 26%
Total Cell Count [6]: 444
Population Apoptotic (%) [7]: 56%
Population Healthy Nuclei (%) [7]: 74%
Population Hoechst High Intensity Objects (%) [7]: 13%
Population Mitochondria Different-Phenotype (%) [7]: 96%
Population Mitotic Cells (%) [7]: 43%
Population Normal (%) [7]: 86%
Population Tubulin-Different-Phenotype (%) [7]: 87%
Total Cell Count [7]: 393
Population Apoptotic (%) [8]: 60%
Population Healthy Nuclei (%) [8]: 69%
Population Hoechst High Intensity Objects (%) [8]: 17%
Population Mitochondria Different-Phenotype (%) [8]: 94%
Population Mitotic Cells (%) [8]: 39%
Population Normal (%) [8]: 82%
Population Tubulin-Different-Phenotype (%) [8]: 66%
Total Cell Count [8]: 276
Population Apoptotic (%) [9]: 20%
Population Healthy Nuclei (%) [9]: 81%
Population Hoechst High Intensity Objects (%) [9]: 3%
Population Mitochondria Different-Phenotype (%) [9]: 34%
Population Mitotic Cells (%) [9]: 79%
Population Normal (%) [9]: 96%
Population Tubulin-Different-Phenotype (%) [9]: 20%
Total Cell Count [9]: 841
Population Apoptotic (%) [10]: 46%
Population Healthy Nuclei (%) [10]: 78%
Population Hoechst High Intensity Objects (%) [10]: 5%
Population Mitochondria Different-Phenotype (%) [10]: 37%
Population Mitotic Cells (%) [10]: 53%
Population Normal (%) [10]: 94%
Population Tubulin-Different-Phenotype (%) [10]: 22%
Total Cell Count [10]: 635
Population Apoptotic (%) [11]: 60%
Population Healthy Nuclei (%) [11]: 77%
Population Hoechst High Intensity Objects (%) [11]: 8%
Population Mitochondria Different-Phenotype (%) [11]: 88%
Population Mitotic Cells (%) [11]: 40%
Population Normal (%) [11]: 91%
Population Tubulin-Different-Phenotype (%) [11]: 73%
Total Cell Count [11]: 519
Population Apoptotic (%) [12]: 78%
Population Healthy Nuclei (%) [12]: 78%
Population Hoechst High Intensity Objects (%) [12]: 10%
Population Mitotic Cells (%) [12]: 21%
Population Normal (%) [12]: 89%
Population Tubulin-Different-Phenotype (%) [12]: 71%
Total Cell Count [12]: 329
